Laboratory results reported in ChEMBL document CHEMBL3580589, “Discovery of Quinazoline-Based Fluorescent Probes to α1-Adrenergic Receptors” (ACS Med Chem Lett, 2015).
Calls of active or inactive are those of the source. The calls are words filed in the database; no cut-off is given here.

How the values were obtained:
[1] = Cytotoxicity against HEK293A cells transfected with alpha-1D adrenergic receptor assessed as cell viability by sulforhodamine B assay; format: cell-based; conditions: Homo sapiens, HEK293-A
Procedure, shortened: (§1)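 Standard sulforhodamine B colorimetric assay in HEK293A cells stably transfected with α1A-AR or α1D-AR.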

[2] = Cytotoxicity against HEK293A cells transfected with alpha-1A adrenergic receptor assessed as cell viability by sulforhodamine B assay; format: cell-based; conditions: Homo sapiens, HEK293-A; procedure, shortened: as §1
[3] = target: T1, Alpha-1A adrenergic receptor (Homo sapiens) (UniProt P35348); test: Binding affinity to alpha-1A adrenergic receptor (unknown origin) transfected in HEK293A cells at 15 nM measured 5 mins post wash out by DiD dye-based confocal microscopic analysis in presence of alpha1 adrenergic receptor antagonist tamsulosin; format: cell-based; conditions: HEK293-A
T1 sequence (whole entry): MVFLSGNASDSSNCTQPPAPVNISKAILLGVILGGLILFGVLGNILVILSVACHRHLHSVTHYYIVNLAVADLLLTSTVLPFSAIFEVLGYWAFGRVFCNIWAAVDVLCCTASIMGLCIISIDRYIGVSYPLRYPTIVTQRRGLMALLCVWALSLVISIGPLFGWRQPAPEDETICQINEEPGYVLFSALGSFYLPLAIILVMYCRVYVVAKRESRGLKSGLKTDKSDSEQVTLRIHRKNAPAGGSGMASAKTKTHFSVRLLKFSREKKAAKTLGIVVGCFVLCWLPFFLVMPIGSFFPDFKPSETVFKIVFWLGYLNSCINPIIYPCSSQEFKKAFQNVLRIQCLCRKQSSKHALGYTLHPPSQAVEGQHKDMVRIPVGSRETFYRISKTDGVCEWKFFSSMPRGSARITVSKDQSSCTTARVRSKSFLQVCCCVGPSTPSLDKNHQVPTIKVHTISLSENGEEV
Procedure, shortened: (§2)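 α1A-AR- or α1D-AR-transfected HEK293A cells were incubated with the probe at 15 nM, DiD and tamsulosin at 300 nM as competitor for 5 min at 37 °C. Cells were washed immediately and imaged by confocal microscopy at identical exposure.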

[4] = target: T2, Alpha-1D adrenergic receptor (Homo sapiens) (UniProt P25100); test: Binding affinity to alpha-1D adrenergic receptor (unknown origin) transfected in HEK293A cells at 15 nM measured 5 mins post wash out by DiD dye-based confocal microscopic analysis; format: cell-based; conditions: HEK293-A
T2 sequence (whole entry): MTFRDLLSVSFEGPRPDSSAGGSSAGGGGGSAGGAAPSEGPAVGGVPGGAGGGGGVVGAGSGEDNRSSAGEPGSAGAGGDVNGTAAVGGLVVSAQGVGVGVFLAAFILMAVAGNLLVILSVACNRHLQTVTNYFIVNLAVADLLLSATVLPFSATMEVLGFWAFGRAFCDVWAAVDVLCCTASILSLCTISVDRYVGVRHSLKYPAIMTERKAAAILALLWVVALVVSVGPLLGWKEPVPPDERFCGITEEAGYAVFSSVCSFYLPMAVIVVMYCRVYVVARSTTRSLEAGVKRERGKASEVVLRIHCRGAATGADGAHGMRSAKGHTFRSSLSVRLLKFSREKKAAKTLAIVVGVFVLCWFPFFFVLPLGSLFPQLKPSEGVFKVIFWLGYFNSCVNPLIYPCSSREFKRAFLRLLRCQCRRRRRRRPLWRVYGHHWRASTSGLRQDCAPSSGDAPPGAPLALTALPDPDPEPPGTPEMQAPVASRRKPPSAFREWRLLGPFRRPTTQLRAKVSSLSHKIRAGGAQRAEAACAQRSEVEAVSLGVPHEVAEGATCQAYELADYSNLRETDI
Procedure, shortened: (§3)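 HEK293A cells stably transfected with α1A-AR or α1D-AR, or untransfected HEK293A cells, were incubated with the probe at 15 nM plus the membrane dye DiD for 5 min at 37 °C. Cells were washed immediately and imaged by confocal fluorescence microscopy at identical exposure times.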

[5] = target: T3, Alpha-1A adrenergic receptor (Homo sapiens, UniProt P35348); test: Displacement of [3H]-Prazosin from human alpha-1A adrenergic receptor transfected in CHO cell membranes after 2 hrs by microplate scintillation counting analysis
T3 sequence (P35348 whole entry): T1 sequence (whole entry)
Procedure, shortened: (§4)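 Radioligand competition binding used [3H]prazosin on membranes from CHO cells transfected with human cloned α1A-, α1B- or α1D-adrenoceptors.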

[6] = target: T1, Alpha-1A adrenergic receptor (Homo sapiens); test: Binding affinity to alpha-1A adrenergic receptor (unknown origin) transfected in HEK293A cells at 15 nM measured 5 mins post wash out by DiD dye-based confocal microscopic analysis; format: cell-based; conditions: HEK293-A; procedure, shortened: as §3
[7] = target: T4, Alpha-1B adrenergic receptor (Homo sapiens, UniProt P35368); test: Displacement of [3H]-Prazosin from human alpha-1B adrenergic receptor transfected in CHO cell membranes after 2 hrs by microplate scintillation counting analysis; procedure, shortened: as §4
T4 sequence (P35368 whole entry): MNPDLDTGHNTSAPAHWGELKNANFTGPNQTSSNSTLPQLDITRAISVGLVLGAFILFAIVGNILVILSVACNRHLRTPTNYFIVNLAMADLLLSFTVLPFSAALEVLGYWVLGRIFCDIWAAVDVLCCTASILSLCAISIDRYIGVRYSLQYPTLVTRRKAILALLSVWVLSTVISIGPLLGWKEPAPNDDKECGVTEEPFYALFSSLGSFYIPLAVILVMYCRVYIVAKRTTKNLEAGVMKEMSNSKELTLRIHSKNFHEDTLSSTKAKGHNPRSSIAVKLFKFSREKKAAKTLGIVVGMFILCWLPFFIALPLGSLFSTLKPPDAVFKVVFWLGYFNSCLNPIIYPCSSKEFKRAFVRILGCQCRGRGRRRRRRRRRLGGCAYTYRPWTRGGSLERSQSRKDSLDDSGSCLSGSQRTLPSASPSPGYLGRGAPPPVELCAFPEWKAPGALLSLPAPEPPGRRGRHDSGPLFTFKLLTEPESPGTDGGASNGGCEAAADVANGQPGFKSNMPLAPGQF

[8] = Drug uptake in HEK293A cells at 15 nM measured 5 mins post wash out by DiD dye-based confocal microscopic analysis; format: ADME, cell-based; conditions: human, hek293-a, 0.015 µM; procedure, shortened: as §3
[9] = target: T2, Alpha-1D adrenergic receptor (Homo sapiens); test: Binding affinity to alpha-1D adrenergic receptor (unknown origin) transfected in HEK293A cells at 15 nM measured 5 mins post wash out by DiD dye-based confocal microscopic analysis in presence of alpha1 adrenergic receptor antagonist tamsulosin; format: cell-based; conditions: HEK293-A; procedure, shortened: as §2
[10] = target: T5, Alpha-1D adrenergic receptor (Homo sapiens, UniProt P25100); test: Displacement of [3H]-Prazosin from human alpha-1D adrenergic receptor transfected in CHO cell membranes after 2 hrs by microplate scintillation counting analysis; procedure, shortened: as §4
T5 sequence (P25100 whole entry): T2 sequence (whole entry)

[11] = target: T2, Alpha-1D adrenergic receptor (Homo sapiens); test: Binding affinity to alpha-1D adrenergic receptor (unknown origin) transfected in HEK293 cells at 20 nM after 20 mins by flow cytometric analysis; format: cell-based
[12] = target: T2, Alpha-1D adrenergic receptor (Homo sapiens); test: Binding affinity to alpha-1D adrenergic receptor (unknown origin) transfected in HEK293A cells at 10 nM after 5 mins by DiD dye-based confocal microscopic analysis; format: cell-based; conditions: HEK293-A
Procedure, shortened: (§5)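 α1A-AR- or α1D-AR-transfected HEK293A cells, or untransfected HEK293A cells as the receptor-free control, were incubated with the probe plus DiD (red, colocalization) for 5 min at 37 °C. Probe signal was compared with the DiD-stained surface for subcellular localization by fluorescence microscopy.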

[13] = target: T2, Alpha-1D adrenergic receptor (Homo sapiens); test: Binding affinity to alpha-1D adrenergic receptor (unknown origin) transfected in HEK293A cells at 10 nM after 5 mins by DiD dye-based confocal microscopic analysis in presence of alpha1 adrenergic receptor antagonist tamsulosin; format: cell-based; conditions: HEK293-A
Procedure, shortened: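 Transfected HEK293A cells expressing α1A-AR or α1D-AR were incubated with the probe, DiD and tamsulosin as competing α1-AR antagonist for 5 min at 37 °C. Fluorescence labelling was imaged by confocal microscopy.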

[14] = Drug uptake in HEK293A cells at 10 nM after 5 mins by DiD dye-based confocal microscopic analysis; format: ADME, cell-based; conditions: human, hek293-a, 0.01 µM; procedure, shortened: as §5

| SMILES | IC50 [1] | IC50 [2] | Activity [3] | Activity [4] | IC50 [5] | Ki [5] | Activity [6] | IC50 [7] | Drug uptake [8] | Activity [9] | IC50 [10] | Activity [11] | Activity [12] | Ki [7] | Activity [13] | Drug uptake [14] | Ki [10] |
| --- | --- | --- | --- | --- | --- | --- | --- | --- | --- | --- | --- | --- | --- | --- | --- | --- | --- |
| COc1cc2nc(N3CCN(C(=O)C4COc5ccccc5O4)CC3)nc(N)c2cc1OC (stereo not given) [DOXAZOSIN] | 22000 nM | 19000 nM |  |  |  |  |  |  |  |  |  |  |  |  |  |  |  |
| COc1cc2nc(N3CCN(C(=O)c4cn(-c5cc6ccc(O)cc6oc5=O)nn4)CC3)nc(N)c2cc1OC | 85000 nM | > 100000 nM | inactive | Active | 2.5 nM | 1.3 nM | Active | < 5 nM | Active | inactive | < 5 nM |  |  |  |  |  |  |
| CCN(CC)c1ccc2cc(-n3cc(C(=O)N4CCN(c5nc(N)c6cc(OC)c(OC)cc6n5)CC4)nn3)c(=O)oc2c1 | 32000 nM | 12000 nM |  |  | 0.6 nM | 0.3 nM |  | 1.2 nM |  |  | 2.2 nM | Active | Active | 0.1 nM | inactive | Active | 0.4 nM |
